Results: ChEMBL document CHEMBL3352478, “Novel benzopsoralen analogues: synthesis, biological activity and molecular docking studies” (2014)

Assays:
[1] = Antiproliferative activity against human TCCSUP cells after 48 hrs by MTS assay; assay type: functional; details: TCC-SUP
How it was run: (§1)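 Cells were grown in DMEM with 1% penicillin/streptomycin and FBS (10% for MDA-MB-231, 15% for TCC-SUP). At 1×10^4 cells/mL, cells were exposed for 48 h to five compound concentrations freshly diluted from DMSO stocks (final DMSO <1%). MTS reagent was then added for 2 h at 37 °C, 5% CO2, and absorbance read at 490 nm. Viability was taken as % of control and GI50 read from dose-response curves; 3 independent cultures, 4 wells per concentration.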

[2] = system: MDA-MB-231; assay: Antiproliferative activity against human MDA-MB-231 cells after 48 hrs by MTS assay; assay type: functional; details: MDA-MB-231, 48 h; how it was run: as §1

Row | Structure (SMILES) | GI50 [1] [nM] | GI50 [2] [nM]
1 | Cc1cc(=O)oc2c1ccc1c3ccccc3sc12 | 253 | 49
2 | Cc1c(Cl)c(=O)oc2c1ccc1c3ccccc3sc12 | 311 | 460
3 | CCOC(=O)/C=C/n1c2ccccc2c2cc(O)ccc21 | 25 | 198
4 | Cc1c(Cl)c(=O)oc2cc3[nH]c4ccccc4c3cc12 | 149 | 421
5 | Cc1c(Cl)c(=O)oc2cc3c(cc12)oc1ccccc13 | 243 | 82
